Source: PubChem BioAssay (Broad Institute)
Sampled rows, rich in hits. Any-hit rate of the full collection: about 2.7%.
CaV13 ICDI inh: Disruptors of the CACNA1D IQ motif to Ca2+-dependent inactivation inhibitor domain association, primary screening, Förster resonance energy transfer in intact living … | HEK cells, CFP/YFP FRET ICDI-IQ, plate reader, 10 min; percent FRET-ratio fall versus neutral wells | inhibition, % at 12.3 µM | 0.098% of 340,000 active | AID 743397;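 active means mean replicate inhibition of at least 30% and at least 1% of replicates passing that level; inconclusive means only one of the two criteria is met; inactive means neither criterion is met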;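 further: 0% = median of the neutral control wells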
DENV2 CPE rescue: inhibitors of DENV2 cytopathic effect, primary screen, cell-based, plate reader, single concentration; 1.7% of 350,000 active; DENV2-infected cells, cytopathic effect rescue; CPE inhibition, % at 9.99 µM; AID 651640, 2012; in the data active means CPE inhibition above about 20%, passing the limit was not always enough; inconclusive means no clear call, values can overlap the other calls; tested in BHK-21 cells;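 further: 0% = median of neutral control wells and 100% = median of positive control wells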
MLL AF4-AF9 inh: inhibitors of AF4 peptide binding to AF9, primary screen, biochemical, AlphaScreen, biotin-AF4 peptide, FLAG-AF9, single point; AID 651704, 2012; Protein AF-9 (Homo sapiens), P42568; inhibition, % at 10 µM; 0.47% of 350,000 active;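 active means every replicate reaching a set inhibition limit, whatever the replicate mean, cut at about 25% in these data; inconclusive means mean inhibition reaches that limit but some replicates miss it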;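 further: 0% = plate neutral control median and 100% = total signal loss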
S100A4 MyoIIA: inhibitors of S100A4-myosin IIA peptide binding, primary screen, biochemical, fluorescence polarization, TAMRA-MyoIIA peptide; Protein S100-A4 (Homo sapiens), P26447; inhibition, % at 10.7 µM; 0.14% of 360,000 active; AID 652163, 2013;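 active means mean inhibition of at least 70% across replicates, with every replicate also reaching that level; inconclusive means mean inhibition reaches 70% but some replicates fall short; inactive means mean inhibition below 70%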
Target sequence (P26447 whole entry, looked up): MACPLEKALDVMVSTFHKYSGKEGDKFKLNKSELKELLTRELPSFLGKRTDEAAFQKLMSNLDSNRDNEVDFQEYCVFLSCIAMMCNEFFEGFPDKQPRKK
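Material: S100A4 monomer protein / Buffer or medium: 50 mM HEPES pH 7.2, 10 mM CaCl2, 100 mM KCl / Times: 5 min incubation before reading / Benchmarks: neutral control DMSO, positive control TFP / Reagent: labelled myosin peptide probe, 5 nM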
SIRT5 block: SIRT5 desuccinylase inhibitors, primary screen, biochemical, fluorescence imaging, single point, set 5. inhibition, % at 15 µM. 1.1% of 330,000 active. Purified SirT5, succinyl-peptide AMC, trypsin-coupled fluorescence; in the data active means inhibition above about 15%; inconclusive means no clear call, values can overlap the other calls
Target sequence (Q9NXA8 whole entry, looked up): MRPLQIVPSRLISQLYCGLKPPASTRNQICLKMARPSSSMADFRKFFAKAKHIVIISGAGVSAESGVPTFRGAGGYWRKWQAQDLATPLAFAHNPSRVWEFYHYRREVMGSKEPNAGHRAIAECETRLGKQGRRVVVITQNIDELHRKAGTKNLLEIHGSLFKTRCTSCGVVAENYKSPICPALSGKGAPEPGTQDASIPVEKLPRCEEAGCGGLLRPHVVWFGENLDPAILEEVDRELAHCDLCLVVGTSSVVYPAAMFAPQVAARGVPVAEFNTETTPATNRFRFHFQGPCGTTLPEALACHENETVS
Starred values were filed as active, the others as inactive; ? = inconclusive; / = no result shown; ! = a repeat was not active.

SMILES | CaV13 ICDI inh | DENV2 CPE rescue | MLL AF4-AF9 inh | S100A4 MyoIIA | SIRT5 block
COc1ccc2cc3cc(C(=O)Nc4ccc5c(c4)OCO5)oc3nc2c1 | -4 | / | / | / | /
C[C@H](CO)N1C[C@H](C)[C@H](CN(C)C(=O)C2CCOCC2)Oc2cc(C#Cc3ccncc3)ccc2S1(=O)=O | / | 7 | -2 | -5 | 1
Cc1ccccc1C(=O)N1CCN(c2ccc(NC(=O)c3ccccc3[N+](=O)[O-])cc2)CC1 | -4 | 10 | 0 | -6 | 19*
CC(C)NC(=O)Nc1ccc2c(c1)CC(=O)N([C@H](C)CO)C[C@@H](C)[C@H](CN(C)Cc1ccc(C(=O)O)cc1)O2 | / | ? | -3 | -19 | -3
C/C(=N\Nc1ccc(C(=O)O)cc1)c1ccc(Cl)s1 | -4 | 0 | 4 | -2 | 23*
Cc1noc(C)c1S(=O)(=O)N(C)C[C@H]1OCCCC[C@@H](C)Oc2ccc(NC(=O)Nc3ccc4c(c3)OCO4)cc2C(=O)N([C@@H](C)CO)C[C@H]1C | / | 86* | / | / | /
CO[C@H]1CN(C)C(=O)c2cc(NC(=O)C3CCOCC3)ccc2OC[C@@H](C)N(CC2CC2)C[C@H]1C | / | 1 | / | -5 | -3
C[C@H](CO)N1C[C@H](C)[C@@H](CN(C)Cc2ccc(Oc3ccccc3)cc2)Oc2cc(Br)ccc2S1(=O)=O | -7 | 25*! | -2 | 0 | -2
O=S(=O)(NCc1ccccc1)c1ccc(F)cc1Br | -11 | -2 | -3 | -6 | -2
COc1ccc2c3c(n(C)c2c1)[C@H](CO)N(C(=O)C1CCC1)CC31CN(Cc2cccc(F)c2)C1 | / | 22* | 14 | 8 | -10
Cc1cccc(-c2ccc3[nH]c4c(c3c2)CCN2C[C@H]3[C@H](C)ON(C)[C@H]3C[C@@H]42)c1 | -7 | -7 | 39* | -32 | -2
CCOC(=O)C1=C(C)N(C[C@@H]2CC[C@@H](Cc3ccc4cc(OC)ccc4c3)O2)C(=O)NC1c1ccccc1 (some centres not stated) | -6 | 49* | 3 | -3 | 0
CC(=O)N(C)C[C@@H]1Oc2ncc(C#CC3(O)CCCC3)cc2C(=O)N([C@H](C)CO)C[C@@H]1C | / | 31* | -3 | 23 | -1
CCCCOCC1CN(CCCC)S(=O)(=O)c2c(NCc3cc(OC)c(OC)c(OC)c3)cccc2O1 (configuration not stated) | -9 | -4 | -3 | -7 | /
O=C(O)c1ccc(N=NN2CCCC2)cc1 | 0 | -2 | 0 | 10 | /
Cc1ccccc1S(=O)(=O)N(C)C[C@@H]1OCc2cnnn2CCCC(=O)N([C@@H](C)CO)C[C@H]1C | -2 | -3 | -5 | 112*! | -4
COc1ccc([C@H]2C[C@@H](O)[C@H](n3cc(COC(=O)c4ccccc4)nn3)CN2Cc2cccs2)cc1 | -9 | 56* | 1 | -14 | 8
O=C(NC[C@@H]1CC[C@H]2[C@H](CN2C(=O)CN2CCOCC2)O1)NC1CCCCC1 | / | -5 | -3 | 4 | 0
CC(C)[C@H](NC(=O)[C@H](CCCN=C(N)N)NC(=O)NC(Cc1ccccc1)C(=O)O)C(=O)NC(C=O)CCCN=C(N)N (some centres not stated) | -6 | 8 | -10 | -2 | 46*
C[C@H]1CN([C@@H](C)CO)C(=O)c2cccc(N(C)C)c2O[C@@H]1CN(C)C(=O)Nc1ccc2c(c1)OCO2 | / | 2 | -2 | -5 | -1
O=S1(=O)CCOCCCN1Cc1ccccc1Br | 17 | 33* | 1 | 1 | 0
CCCNC(=O)C[C@@H]1CC[C@H]2[C@@H](COC[C@H](O)CN2C(=O)c2ccccn2)O1 | / | 11 | -1 | -5 | -5
COc1ccc(S(=O)(=O)N(CC(C)C)CC(C)C)c2cccnc12 | -6 | 57* | 5 | -4 | -1
COCC(=O)Nc1ccc2c(c1)OC[C@H](C)N(C(=O)Cc1cccnc1)C[C@@H](C)[C@H](OC)CN(C)C2=O | / | 26* | -2 | -11 | 1
COc1ccc(N2CC(NC(=O)N3CCc4ccccc43)CC2=O)cc1OC (configuration not stated) | -6 | ? | -26 | -1 | 20*
SMILES | CaV13 ICDI inh | DENV2 CPE rescue | MLL AF4-AF9 inh | S100A4 MyoIIA | SIRT5 block
CS(=O)(=O)N1[C@H](CO)[C@@H](c2ccccc2)C12CN(C(=O)c1ccccc1F)C2 | / | 2 | 2 | 1 | -3
COc1ccccc1-c1ccc2c(c1)O[C@H](CN(C)Cc1ccc3c(c1)OCO3)[C@H](C)CN([C@H](C)CO)S2(=O)=O | / | -2 | 6 | 3 | 22*
CN1CCC(=NNC(=O)COc2ccc(Cl)cc2)CC1 | 2 | 14 | -1 | -2 | 21*
CCOc1ccc2nc(NC(=O)CN3CCN(CC)CC3)sc2c1 | -3 | 44* | 5 | 0 | -1
O=C(NC1CC1)C1CCN(C2CCN(C(=O)CC3=CCCCC3)CC2)CC1 | -5 | 2 | -1 | -5 | 29*
CN1C(=O)c2cc(NC(=O)Cc3cccs3)ccc2OC[C@@H]2O[C@@H](CC(=O)O)CC[C@@H]21 | / | 9 | -1 | -1 | 3
COC(=O)c1ccc(CN2C(=O)[C@]3(OCCC=C[C@H]3C)c3cc(OC)ccc32)cc1 | -5 | -5 | / | -9 | 1
CCCC(=O)Nc1ccc2c(c1)C(=O)N(C)C[C@@H](OC)[C@H](C)CN(CCc1ccccc1)[C@H](C)CO2 | / | 3 | 0 | 1 | 2
CCCCCCc1cc2cc(S(=O)(=O)c3ccc(Cl)cc3)c(=O)oc2cc1O | / | 3 | -1 | -9 | /
C#CC[N+](C)(C)CCN1C(=O)C2C(c3ccccc3)C=CC(c3ccccc3)C2C1=O (configuration not stated) | -5 | 0 | 0 | 3 | -2
O=C(NCc1ccc(Cl)nc1)c1ccc2sc([C@@H]3O[C@H](CO)[C@H](O)[C@H](O)[C@H]3O)nc2c1 | -3 | -9 | -2 | 3 | 17*
